# Data published in PubChem BioAssay AID588627 (Johns Hopkins Ion Channel Center, 2011).
# Out of some 310,000 compounds screened, about 1,400 (0.45%) were called active. This is one part of a sample in which actives are shown more often than they occur.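 The calls were made as follows: active = calcium response B-score plate-corrected fluorescence ratio at least 3 library SD, with starting fluorescence B-score inside 5 SD; inactive = the rest.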
# Molecular target: Mas-related G-protein coupled receptor member X1 (Homo sapiens) (UniProt Q96LB2)
# Sequence (Q96LB2 whole entry, looked up): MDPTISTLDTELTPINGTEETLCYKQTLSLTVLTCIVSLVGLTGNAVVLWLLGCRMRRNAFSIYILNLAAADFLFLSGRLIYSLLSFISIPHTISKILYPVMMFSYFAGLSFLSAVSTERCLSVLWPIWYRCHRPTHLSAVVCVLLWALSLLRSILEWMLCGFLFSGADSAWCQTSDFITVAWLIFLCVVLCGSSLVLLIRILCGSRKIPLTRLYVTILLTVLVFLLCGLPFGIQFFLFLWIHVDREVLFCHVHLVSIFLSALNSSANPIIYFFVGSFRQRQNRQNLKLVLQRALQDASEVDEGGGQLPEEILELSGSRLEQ
# Assay: agonists of human MrgX1 receptor, primary screen, HEK293 cells, Fluo-4 calcium flux (AID 588627)
# Settings: Fluo-4 calcium fluorescence, agonist mode, at 10 µM; active compounds read high
# How it was run: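 Assay system: stable human MrgX1 HEK293 cell line. Quantity: 15,000 cells per well. Schedule: cells plated overnight, dye loaded 0.5 h 37 °C, 0.5 h room temperature. Detection: Fluo-4 NW calcium-flux fluorescence, kinetic read. Read-out basis: peak-minus-minimum fluorescence over baseline, converted to B scores. Control set: positive and negative control wells on each plate.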
row,SMILES,B-score
1,O=C(NCC(=O)N1CCCC(C(F)(F)F)C1)c1ccccc1F (stereo not drawn),inactive
2,Cc1ccc(NC2(C#N)C(=O)Nc3ccccc32)cc1 (stereo not drawn),45 (active)
3,O=C(COC(=O)CNS(=O)(=O)c1ccccc1)NC12CC3CC(CC(C3)C1)C2,inactive
4,C/C(=C\c1ccco1)C1Nc2cccc3cccc(c23)N1,inactive
5,COCOc1cc(O)c(C(=O)/C=C/c2ccc(OCOC)c(OCOC)c2)c(OCOC)c1,inactive
6,CCOc1ccc(S(=O)(=O)N2CCC(C(=O)OCc3ccc(OC)cc3)CC2)cc1,inactive
7,Cc1ccc(-c2ccc(/C=N/NC(=O)CN3CCOCC3)o2)cc1[N+](=O)[O-],inactive
8,Cc1nn(CCCC(=O)NCc2ccccc2Cl)c(=O)c2nccn12,inactive
9,N=C(N)SCc1cccc2ccccc12,36.5 (active)
10,CCC1(c2ccccc2)NC(=O)N(CC(=O)c2ccc3c(c2)OCO3)C1=O (stereo not drawn),inactive
11,CCN(C(=O)CN1C(=O)/C(=C/c2ccc(F)cc2)SC1=S)C1CCS(=O)(=O)C1 (stereo not drawn),inactive
12,Cc1ccnc(N2CCCC(C(=O)NC3CC3)C2)n1 (stereo not drawn),inactive
13,O=C(N/N=C/c1cc(Cl)cc([N+](=O)[O-])c1O)C(O)(c1ccccc1)c1ccccc1,36.2 (active)
14,Cn1c2ccccc2c(=O)c2c(=O)n(Cc3ccco3)c(COc3ccccc3)nc21,inactive
15,Cc1ccc2nc(/C(C#N)=C\c3ccc(OC(=O)c4cccs4)cc3)[nH]c2c1,inactive
16,COc1ccccc1CCNS(=O)(=O)c1cn(C)nc1C,inactive
17,COc1cc(NC(=O)c2ccc3c(c2)OCO3)ccc1NC(=O)c1cccs1,inactive
18,CCOc1ccc(C(c2c(C)[nH][nH]c2=O)c2c(C)[nH][nH]c2=O)cc1OCC,inactive
19,CC(=O)NCC(O)c1ccc([N+](=O)[O-])cc1 (stereo not drawn),inactive
20,CN(Cc1nc2ccccc2c(=O)[nH]1)Cc1cc(=O)oc2ccc3ccccc3c12,inactive
21,Cc1[nH][nH]c(=O)c1C(c1ccc(-c2ccc(Cl)cc2)o1)c1c(C)[nH][nH]c1=O,46.3 (active)
22,O=C(NC(Cc1ccccc1)C(=O)N1CCCC(C(F)(F)F)C1)c1ccccc1 (stereo not drawn),inactive
23,Cc1ccsc1C1C(C#N)=C(N)OC2=C1C(=O)CC(C)(C)C2 (stereo not drawn),inactive

row,SMILES,B-score
1,CCc1noc(C)c1C(=O)Nc1nc(-c2ccccc2)cs1,inactive
2,CC1=NN(c2ccccc2)C(=O)C1C(=O)c1ccc([N+](=O)[O-])cc1 (stereo not drawn),inactive
3,C/C=C/c1ccc(OCC(=O)OCC(=O)Nc2c(C)nn(-c3ccccc3)c2C)c(OC)c1,inactive
4,C#CCOc1ccc(/C=C2/C(=O)NN(c3ccccc3)C2=O)cc1OC,inactive
5,Cc1cc(C)cc(NC(=O)c2cccc(NC(=O)C3C4CC5OC(=O)C3C5C4)c2)c1 (stereo not drawn),inactive
6,CCC(=O)c1cn(CCOc2ccccc2OC)c2ccccc12,inactive
7,CCCc1cc(=S)n2c([nH]c3ccccc32)c1C#N,29.9 (active)
8,COc1ccc(NC(=O)CC2C(=O)NC3CCCCC3N2C(=O)c2ccc(F)cc2)cc1 (stereo not drawn),inactive
9,CC(C)(C)Nc1c(-c2cccs2)nc2ccccn12,44.8 (active)
10,O=C(COC(=O)/C=C/c1cccc(Cl)c1)NCCc1ccccc1,inactive
11,CCCCN1C(=O)/C(=C2/Sc3ccc(Cl)cc3N2CC)SC1=S,34.9 (active)
12,O=C(NCc1cccnc1)c1cnc2ccccc2n1,inactive
13,CC1(C(=O)O)CCC(C(=O)Nc2ccc(Cl)c(Cl)c2)C1(C)C (stereo not drawn),30.1 (active)
14,CCN(CC)C(=O)C1CCC(C)(C(=O)O)C1(C)C (stereo not drawn),inactive
15,COc1ccc(Cl)cc1C(=O)NNC(=S)NC(=O)/C=C/c1ccco1,51.7 (active)
16,CCOc1ccc(/C=C/C(=O)N(CC)CC(=O)NCc2cccs2)cc1OC,inactive
17,COc1ccc(-c2cc(C(=O)NC(Cc3c[nH]c4ccccc34)C(=O)O)c(C)o2)cc1OC (stereo not drawn),inactive
18,O=C(Cc1ccc(Cl)c(Cl)c1)Nc1ccc(SC(F)F)cc1,inactive
19,O=c1c2cc(Br)ccc2nc(-c2cccc(Cl)c2)n1O,67.7 (active)
20,CCCc1nc2c(c(=O)c3ccccc3n2C)c(=O)n1C1CCCCCC1,63 (active)
21,COc1ccc(-c2ccnc(SCC(=O)N3CCOCC3)n2)cc1,inactive
22,C#CCOCCOCCOCCNc1nc(N2CCN(C(=O)CCCCCCCCCCNC(=O)Cn3cc(CCCCCN)nn3)CC2)nc(N2CCN(C(=O)CCCCCCCCCCNC(=O)[C@H](CO)n3cc(CCCSC)nn3)CC2)n1,inactive
23,CCCc1ccc(OCC(=O)NNC(=S)NC(=O)c2ccco2)cc1,inactive

row,SMILES,B-score
1,CC1CCCCC1NC(=O)CN1CCC(O)(c2ccc3c(c2)OCO3)CC1 (stereo not drawn),inactive
2,COc1cc(/C=C2/C(=O)NN(c3cccc(Cl)c3)C2=O)cc(Br)c1O,45.3 (active)
3,COc1ccc(C2c3ccc(O)cc3Oc3ncn(CCCO)c(=N)c32)cc1OC (stereo not drawn),inactive
4,COC(=O)C1=C(C(=O)OC)C(c2cc([N+](=O)[O-])ccc2O)c2sc(=O)[nH]c2S1 (stereo not drawn),inactive
5,COc1ccc(C(=O)NNC(=S)NC(=O)c2ccccc2[N+](=O)[O-])cc1,inactive
6,COc1ccc(Cl)cc1C(=O)NNC(=S)NC1CCCC1,inactive
7,O=C(/C=C/c1ccc(Cl)c([N+](=O)[O-])c1)c1cccnc1,inactive
8,O=C(Nc1cccc(Cl)c1)Nc1ccccc1NS(=O)(=O)c1cccs1,inactive
9,N#Cc1cc([N+](=O)[O-])ccc1NCC1CCCO1 (stereo not drawn),inactive
10,COc1ccc(OC)c(C(=O)c2ccc(C(=O)O)cc2)c1,inactive
11,Cc1ccc(-n2[nH]c(C)c(/C=N/N3C(=O)c4cccc5cccc(c45)C3=O)c2=O)cc1,104 (active)
12,Cc1nn(C)c(C)c1C(C)NC(=O)c1ccc(OC2CCN(Cc3ccccn3)CC2)cc1 (stereo not drawn),inactive
13,COc1cc(/C=C2/SC(=S)N(Cc3ccccc3)C2=O)cc(OC)c1O,inactive
14,CCN1/C(=C/c2ccc3ccc(C)cc3[n+]2CC)Sc2ccccc21,123 (active)
15,COc1cc(/C=C2/C(=O)NN(c3ccc(F)cc3)C2=O)cc([N+](=O)[O-])c1O,inactive
16,Cc1ccc(CSCC(=O)N(C)CC(=O)Nc2cccc(F)c2)cc1,inactive
17,COc1cc(/C=C(\C#N)c2nc3c(s2)CC(C)CC3)ccc1O (stereo not drawn),inactive
18,Cc1ccc(CNC(=O)c2c(-c3ccccc3)noc2C)cc1,inactive
19,CC(C)Oc1ccc(CCC(=O)NNC(=S)NCc2ccccc2)cc1,inactive
20,COc1ccc(/C=C(\NC(=O)c2ccccc2)C(=O)NCCN2CCOCC2)cc1OC,inactive
21,O=C(COC(=O)c1ccc(O)cc1)Nc1nccs1,inactive
22,CCN(CC)c1ccc(C(=O)Nn2c(C)nc3ccccc3c2=O)cc1,inactive
